High-throughput results as filed in PubChem BioAssay.
CHRM5 antagonist – human M5 muscarinic receptor antagonists, primary screen, CHO cells, Fluo-8 calcium fluorescence | Muscarinic acetylcholine receptor M5 (Homo sapiens), P08912 | CHO-hM5 cells, ACh EC80 | inhibition, % at 3 µM | hit rate 0.59% among 360,000;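 active = inhibition above a per-plate cutoff, the mean of that plate's test compounds plus 3 SD, cut at about 27% in these data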
Target sequence (P08912 whole entry, looked up): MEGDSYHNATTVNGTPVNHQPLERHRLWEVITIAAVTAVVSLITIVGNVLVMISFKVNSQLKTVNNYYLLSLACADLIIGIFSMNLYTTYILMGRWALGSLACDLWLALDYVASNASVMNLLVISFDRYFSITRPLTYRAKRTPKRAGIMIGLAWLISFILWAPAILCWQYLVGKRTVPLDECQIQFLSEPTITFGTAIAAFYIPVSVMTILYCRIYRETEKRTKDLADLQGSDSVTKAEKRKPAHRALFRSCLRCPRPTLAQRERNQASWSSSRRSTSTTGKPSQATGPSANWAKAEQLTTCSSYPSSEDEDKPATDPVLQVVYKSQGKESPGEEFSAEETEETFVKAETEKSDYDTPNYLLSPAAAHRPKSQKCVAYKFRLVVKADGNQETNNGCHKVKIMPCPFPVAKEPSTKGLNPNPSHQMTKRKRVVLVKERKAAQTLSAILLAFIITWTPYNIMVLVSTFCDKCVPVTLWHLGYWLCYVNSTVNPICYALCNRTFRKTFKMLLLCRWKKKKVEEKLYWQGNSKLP
M4 PAM – human M4 muscarinic receptor positive allosteric modulators, primary screen, CHO-K1 cells, Fluo-8 calcium fluorescence. CHO-K1 hM4/Gqi5, ACh EC20; 0% = ACh EC20, 100% = maximal ACh. activation, % at 3 µM. hit rate 0.4% among 360,000. Muscarinic acetylcholine receptor M4 (Homo sapiens), P08173;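 active = activation above its plate's cutoff, the mean activation of sample wells plus 3 SD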
M5 PAM – human M5 muscarinic receptor positive allosteric modulators, primary screen, CHO-K1 cells, Fluo-8 calcium fluorescence; Muscarinic acetylcholine receptor M5 (Homo sapiens), P08912; CHO-K1 hM5, ACh EC20 PAM; 0% = ACh EC20, 100% = ACh EC100; activation, % at 3 µM; hit rate 0.3% among 360,000; AID 624038, 2012;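 active = activation above the run cutoff, the mean activation of all test compounds plus 3 SD, cut at about 18% in these data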
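Probe or stimulus: acetylcholine, EC20 level; Assay system: human M5 receptor in CHO-K1 cells; Schedule: compound preincubation 140 s before EC20 acetylcholine addition; Technique: intracellular calcium via Fluo-8 fluorescence; Dosing: single-point, 3 µM nominal; Read-out basis: percent activation from peak-over-basal fluorescence ratio, scaled EC20-to-EC100 acetylcholine; Repeats: one well per compound, no replicates.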
CHRM5 agonist – human M5 muscarinic receptor agonists, primary screen, CHO-K1 cells, Fluo-8 calcium fluorescence | Muscarinic acetylcholine receptor M5 (Homo sapiens), P08912 | CHO-K1 hM5 cells; 0% DMSO wells, 100% maximal acetylcholine response | activation, % at 3 µM | hit rate 0.19% among 360,000;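 active = activation above the run's mean over test compounds plus 3 SD, cut at about 23% in these data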;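 note: signal is peak over basal fluorescence ratio across the kinetic read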
CHRM4 agonist – human M4 muscarinic receptor agonists, primary screen, CHO-K1 cells, Fluo-8 calcium fluorescence. hit rate 0.14% among 360,000. activation, % at 3 µM. CHO-K1 hM4/Gqi5; vehicle 0%, full acetylcholine response 100%. AID 624127, 2012. Muscarinic acetylcholine receptor M4 (Homo sapiens), P08173;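 active = activation above the run mean over all test wells plus 3 SD, cut at about 32% in these data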;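 note: peak over basal fluorescence ratio per well then scaled between controls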
M4 antag – human M4 muscarinic receptor antagonists, primary screen, CHO cells, Fluo-8 calcium fluorescence; Muscarinic acetylcholine receptor M4 (Homo sapiens), P08173; CHO-hM4 cells, ACh EC80; inhibition, % at 3 µM; hit rate 0.73% among 360,000;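 active = inhibition above its plate's cutoff, the mean inhibition of sample wells plus 3 SD, cut at about 27% in these data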
A number is an active result; - = inactive. This is a sample that favours compounds with a hit; in the whole collection about 1.8% have one here.

SMILES	CHRM5 antagonist	M4 PAM	M5 PAM	CHRM5 agonist	CHRM4 agonist	M4 antag
CCOc1ccccc1O[C@H](c1ccccc1)[C@H]1CNCCO1	-	-	-	-	-	-
Cc1ccccc1CN1CC2=C(CCN(Cc3ccccc3)C2=O)N2CCN=C12	-	-	-	-	-	-
COc1ccc(S(=O)(=O)N2CCCCCC2)cc1C(=O)OCC(=O)NC1CCS(=O)(=O)C1 (stereo not drawn)	-	-	-	-	-	-
O=C1CCCC(O)=C1N=Nc1cccc(C(=O)O)c1	-	20	-	-	-	-
CCN(C(=O)CSc1ccccn1)C1CCCCC1	-	-	-	-	-	-
COC1OC(COCc2ccccc2)C(N)C(OCc2ccccc2)C1OCc1ccccc1 (stereo not drawn)	-	-	-	-	-	-
O[C@@H]1CN(Cc2cccs2)[C@@H](c2ccc(Cl)cc2)C[C@H]1n1cc(C2CC2)nn1	-	-	-	-	-	-
COc1ccc(CCNC(=O)CS(=O)(=O)c2cn(CC(=O)N3CCCC3)c3ccccc23)cc1OC	-	-	-	-	-	26.6
CC1CCN(c2ccc3c(c2)S(=O)(=O)c2cccc(C(=O)NC[C@@H]4CCCO4)c2C3=O)CC1	-	-	-	-	-	-
CN(C)CCCN1c2ccccc2CCc2ccccc21	80	-	-	-	-	70
Cc1nn(CC(=O)N2CCN(c3cccc(C(F)(F)F)c3)CC2)c(=O)c2cccn12	-	-	-	-	-	-
c1ccc(C(CN2CCCCC2)Oc2ccccn2)cc1 (stereo not drawn)	-	-	-	-	-	35
Cc1cc(C)c(C)c(S(=O)(=O)N2CCC(C(=O)N3CC(C)CC(C)C3)CC2)c1C (stereo not drawn)	-	20	-	-	-	-
CC(C)c1ccc(CN2CCC(n3nccc3NC(=O)C3CCCC3)CC2)cc1	-	-	-	-	-	-
CCc1nc2c(OCc3cc(Cl)cc(Cl)c3)cccn2c1N(C)C(=O)CC(C)C	-	-	-	-	-	-
Cc1c(NC(=O)CN2CCC(C(N)=O)CC2)cccc1[N+](=O)[O-]	-	-	21	-	-	-
Cc1cc(C)cc(OCC(=O)OCC(=O)N2CCc3ccccc32)c1	-	-	-	-	-	-
c1coc(Cn2c(SCc3nc4ccccc4[nH]3)nnc2-c2cnccn2)c1	-	-	-	-	-	-
Cc1c(C)n(C)c2ccc(C(=O)NCCc3ccco3)cc12	-	-	-	-	-	-
COc1ccccc1-n1c(C)nc2cc(C(=O)O)ccc21	-	-	18.8	-	-	-
Cc1ccc(NC(=O)C2CCN(S(=O)(=O)c3ccc4c(c3)NC(=O)C(C)S4)CC2)cc1Cl (stereo not drawn)	28.2	-	-	-	-	28.7
Cc1ccc(NC(=S)NCCSc2ccc(Cl)cc2)cc1	-	-	-	-	-	36
Cc1cccc(C)c1N1CCN(C(c2cc3ccccc3o2)c2nnnn2C(C)(C)C)CC1 (stereo not drawn)	-	-	-	-	-	26.4
CC1=CC(C)(C)NC(=S)N1c1cccc2cc(S(=O)(=O)O)ccc12	27.3	-	-	-	-	-
O=C(Nc1nc2c(F)cc(F)cc2s1)c1ccc([N+](=O)[O-])o1	-	-	-	-	-	-
SMILES	CHRM5 antagonist	M4 PAM	M5 PAM	CHRM5 agonist	CHRM4 agonist	M4 antag
Cc1nnc(N)s1	-	-	-	-	-	-
COC(=O)c1cc(NC(=O)/C=C/c2ccc3c(c2)OCO3)cc(C(=O)OC)c1	-	-	-	-	-	36
COCCCNC(=O)Cn1c(=O)n(CC(=O)NCCc2ccc(OC)c(OC)c2)c(=O)c2sccc21	-	-	-	-	-	-
COc1cc(-c2ccc3cc(OC)c(OC)c(OC)c3c2)cc(OC)c1OC	-	-	-	-	-	-
CC(C)NC(=O)c1ccc2sc([C@@H]3O[C@H](CO)[C@H](O)[C@H](O)[C@H]3O)nc2c1	-	-	-	-	-	-
Cc1ccc(NS(=O)(=O)c2ccc3c(c2)NC(=O)CCS3)cc1C	-	-	-	-	-	-
CC(=O)N1CCc2cc(S(=O)(=O)NC(CC(C)C)C(=O)N3CCc4ccccc4C3)ccc21 (stereo not drawn)	-	32	-	-	-	29
O=C(NNc1ccccc1Br)C(O)(c1cccc(C(F)(F)F)c1)c1cccc(C(F)(F)F)c1	29.4	-	-	-	-	-
C[C@H]1CN([C@@H](C)CO)C(=O)Cc2cc(NC(=O)CCC(F)(F)F)ccc2O[C@H]1CN(C)S(=O)(=O)c1ccc(Cl)cc1	-	-	-	-	-	36.3
CN1CCc2cc3c(c4c2[C@H]1[C@H](O)c1ccccc1-4)OCO3	-	-	-	-	-	-
O=C(NCCCN1CCN(Cc2ccccc2)CC1)c1nnc(Cc2c(F)cccc2Cl)o1	-	-	-	-	-	-
CC(=O)c1cccc(NC(=O)c2cccc(S(=O)(=O)N3CCOCC3)c2)c1	-	-	-	-	-	-
COc1cccc(C(=O)NC(=S)Nc2ccc(N3CCCC3)cc2)c1	-	-	-	-	-	-
CC(S(=O)(=O)c1ccccc1)S(=O)(=O)c1ccccc1	-	-	-	-	-	-
COCCCN1C(=O)C(CC(=O)NCCN2CCOCC2)CC(C(=O)N2CCOCC2)=C1C (stereo not drawn)	-	-	-	-	-	-
Cc1cc(C(=O)CSc2nc3ccccc3c(=O)[nH]2)c(C)n1CC1CCCO1 (stereo not drawn)	35.7	-	-	-	-	27.1
COc1ccc(Cl)cc1NC(=O)CN(C)C(=O)c1ccc(-n2nc(C)cc2C)cc1	-	-	-	-	-	-
CC#CC[N+](C)(C)CCCCCCCCCCCC	-	-	-	-	-	26.6
Oc1ccc(Nc2nc3ccccc3nc2Nc2ccc(O)cc2)cc1	-	-	-	-	-	27
CCN1CCN(c2ccc(NC(=O)COc3ccc(Cl)cc3C)cc2)CC1	42	-	-	-	-	28
